In ChEMBL document CHEMBL4118110, “The identification of inhibitory compounds of Rickettsia prowazekii methionine aminopeptidase for antibacterial applications” (Bioorg Med Chem Lett, 2018):

Experiment: Inhibition of Rickettsia prowazekii N-terminal His6-tagged methionine aminopeptidase 1 expressed in Escherichia coli DLB3 Rosetta cells at 10 uM using Met-AMC as substrate preincubated for 1 hr followed by 30 mins incubation after substrate addition measured after 90 mins in presence of MnCl2 by fluorescence assay relative to control
Procedure, shortened: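 Recombinant R. prowazekii MetAP with Mn(II) as the metal cofactor. Met-AMC substrate; release of free AMC is followed by fluorescence (excitation 360 nm, emission 460 nm). Activity is the slope of fluorescence versus time, compared with an uninhibited control.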

SMILES | inhibition
CN(C)C(=O)CSc1nnc(-c2ccncc2)[nH]1 | 21 to 44%
CCCOC(=O)CSc1nnc(N)[nH]1 | 15 to 36%
COc1cc(C=O)ccc1OCc1ccc(C(=O)O)o1 | 36 to 53%
CC(C)N(C(=O)CSc1nnc(N)[nH]1)c1ccccc1 | 24 to 64%
CCc1ccc(C(=O)CSc2nnc(CC)[nH]2)cc1 | 9 to 47%
Cc1ccc(OCCCCSc2nnc(N)[nH]2)cc1 | 45 to 65%
O=C(O)c1cc(Br)c(Br)s1 | 30 to 64%
O=C(O)c1ccc(CS(=O)(=O)c2ccccc2)o1 | 16 to 27%
CCc1n[nH]c(SCC(=O)NCCc2ccccc2)n1 | 1 to 15%
COc1ccc(-c2nnc3c(N)cccn23)cc1 | 13 to 23%
CC(=O)Nc1ccc(C(=O)CSc2nnc(C)[nH]2)cc1 | 1 to 39%
COCCCn1cnc2sc(C(=O)O)c(C)c2c1=O | 7 to 22%
COc1ccc(C(=O)CSc2nnc(C)[nH]2)cc1C | 16 to 56%
c1ccc(-c2n[nH]c(-c3ccccn3)n2)cc1 | 6 to 23%
c1ccn2c(C3CCCN3)nnc2c1 (stereo not given) | 2 to 51%
CCCCOC(=O)CSc1nnc(N)[nH]1 | 39 to 62%
COc1ccc(OCCSc2n[nH]c(N)n2)cc1 | 27 to 32%
Cc1[nH]nc(C(=O)O)c1-c1ccccc1 | 2 to 37%
Nc1n[nH]c(SCC(=O)c2cccc([N+](=O)[O-])c2)n1 | 8 to 49%
NNC(=O)C(=O)Nc1ccccc1C(=O)O | 11 to 63%
CCn1nc(C(=O)O)c2ccccc2c1=O | 19 to 26%
O=C1CCC(c2ccccc2O)=NN1 | 51 to 54%
Cc1n[nH]c(SCc2ccc([N+](=O)[O-])cc2)n1 | 1 to 38%
Sc1n[nH]c(-c2csc3c2CCCC3)n1 | 45 to 49%

SMILES | inhibition
CC(C)(C)c1ccc(OCCSc2nnc(N)[nH]2)cc1 | 25 to 28%
Cc1ccc(S(=O)(=O)c2ccc(C(=O)O)s2)cc1 | 10 to 67%
Nc1nnc(SCCCOc2ccc(Cl)cc2)[nH]1 | 22 to 32%
CCc1ccc(OCCCSc2nnc(N)[nH]2)cc1 | 25 to 31%
O=C(O)c1cnc(-c2cccc(Cl)c2)o1 | 1 to 37%
CC(C)Oc1ccc(CCSc2nnc(N)[nH]2)cc1 | 47 to 53%
CCOC(=O)c1cccc(CSc2nnc(N)[nH]2)c1 | 47 to 59%
Nc1nnc(SCCCc2ccccc2)[nH]1 | 18 to 37%
Cc1ccc(NC(=O)CSc2nnc[nH]2)c(C)c1 | 25 to 66%
Cc1cc(C)n2c(C(N)CC(C)C)nnc2n1 (stereo not given) | 6 to 23%
Cc1cccc2nc(C(=O)O)cn12 | 38 to 58%
CC(Sc1nnc(N)[nH]1)C(=O)OC1CCCCC1 (stereo not given) | 46 to 54%
CC(C)N1CC(=O)C(c2nc3ccccc3[nH]2)=C1N | 25 to 26%
CC(C)CCNC(=O)c1ccc2[nH]c(=O)c(=O)[nH]c2c1 | 49 to 54%
CCc1nnc(SCC(=O)OC)[nH]1 | 6 to 25%
NC(=O)c1ccccc1N | 1 to 33%
COc1cccc(-c2cc(C(=O)O)no2)c1 | 31 to 35%
O=C(O)C1=NN(c2ccccc2)C(=O)CC1 | 14 to 39%
Cc1ccccc1NC(=O)CSc1nnc[nH]1 | 26 to 64%
Cc1c(C(=O)O)sc2ncn(CC3CCCO3)c(=O)c12 (stereo not given) | 10 to 24%
COc1ccc(Cl)cc1-c1nnc(S)[nH]1 | 20 to 65%
Oc1ccc(-c2ccc(F)cc2)nn1 | 44 to 66%
O=C(O)c1cc(-c2ccccn2)nc2ccccc12 | 37 to 55%
O=c1[nH]c2cccc3c2n(c1=O)CCO3 | 24 to 32%

SMILES | inhibition
CC(=O)c1c(O)nc2ccccn12 | 16 to 43%
O=C(NCc1ccccn1)c1ccc2[nH]c(=O)c(=O)[nH]c2c1 | 36 to 40%
O=C1CCCN1c1ccc(S(=O)(=O)Nc2cccc3cccnc23)cc1 | 5 to 22%
CN(C)c1cccc(-c2ccc(C(=O)NN)cc2)c1 | 29 to 56%
Cc1ccc(C2NC(C(=O)O)CS2)cc1 (stereo not given) | 1 to 74%
Cc1c(C(=O)O)sc2[nH]c(=S)[nH]c(=O)c12 | 45 to 46%
O=C(O)C1CCCN1C(=O)c1ccco1 (stereo not given) | 7 to 9%
O=C(O)c1cn(-c2ccccc2)nn1 | 1 to 47%
Nc1nnc(SCC(=O)c2ccc(O)cc2O)[nH]1 | 2 to 19%
CCSc1nnc([C@@H]2CCCN2)o1 | 1 to 34%
CN(C)C(=O)CSc1n[nH]c(-c2ccco2)n1 | 1 to 3%
Nc1ccccc1-c1nc(-c2ccc(F)cc2)no1 | 1 to 44%
CN(C)Cc1c(C(=O)O)nc2ccccn12 | 11 to 20%
O=c1c2ccc(-c3ccccn3)nc2[nH]n1-c1ccccc1 | 1 to 55%
Cc1cccc(-c2nnc(C(C)N)o2)c1 (stereo not given) | 1 to 43%
NCc1nc(-c2ccc(F)cc2)no1 | 62 to 70%
N#CC1=C(c2ccccc2)CSC(c2ccccn2)=NC1=N | 2 to 20%
Nc1cccc(-c2cnc(-c3ccccn3)s2)c1 | 30 to 36%
Cc1c(C(=O)O)sc2ncn(C3CCCCC3)c(=O)c12 | 17 to 26%
Nc1nnc(SCC(=O)OCc2ccccc2)[nH]1 | 20 to 34%
O=C(O)C1Cc2c([nH]c3ccccc23)CN1 (stereo not given) | 17 to 19%
COc1cccc(-c2nnc(CN)o2)c1 | 1 to 33%
CCOC(=O)CSc1n[nH]c(-c2ccco2)n1 | 1 to 51%
C1=C(c2ccccc2)Nc2ncnn2C1c1ccco1 (stereo not given) | 23 to 32%

SMILES | inhibition
O=C(O)c1ccc(COc2ccc3ccc(=O)oc3c2)o1 | 14 to 21%
Cc1ccc(CSc2nnc(N)[nH]2)cc1 | 36%
Cc1c(C(=O)O)sc2ncn(CC(=O)O)c(=O)c12 | 2 to 44%
Nc1nnc(SCc2ccc([N+](=O)[O-])cc2)[nH]1 | 42 to 45%
O=C(O)c1ccc(Sc2ccc(Br)cc2)o1 | 1 to 48%
Cc1ccc(C(=O)NN)cc1 | 1 to 34%
Nc1nnc(SCC(=O)OCCCc2ccccc2)[nH]1 | 44 to 62%
O=C(O)c1nn(-c2ccccc2)c2c1CCC2 | 45 to 51%
Cc1cc(C(=O)O)nn1-c1cccc(Cl)c1 | 1 to 22%
O=C(NCCCCl)C(=O)NCCCCl | 8 to 43%
CC(C)CNC(=O)c1ccc2[nH]c(=O)c(=O)[nH]c2c1 | 35 to 44%
Cc1cccn2c(=O)c3cc(C(=O)O)sc3nc12 | 31 to 36%
CC(=O)c1c(C(=O)O)nn(-c2ccc(Cl)cc2)c1C | 17 to 20%
CCc1n[nH]c(SCC(=O)c2cc(C)ccc2C)n1 | 11 to 43%
COC(=O)CSc1n[nH]c(-c2ccncc2)n1 | 1 to 39%
Nc1nnc(SCC(=O)OCCOc2ccccc2)[nH]1 | 47 to 56%
O=C(O)c1ccc(Cn2cnc3ccccc32)o1 | 9 to 23%
Cc1nnc(SCC(=O)c2ccc(C(C)C)cc2)[nH]1 | 1 to 41%
CCc1nnc(SCC(=O)c2ccc(C)cc2)[nH]1 | 11 to 14%
CCc1nnc(SCC(=O)c2ccc(Cl)cc2)[nH]1 | 9 to 23%
CC(N)c1nnc(-c2ccccc2)o1 (stereo not given) | 1 to 32%
O=C(O)c1ccc(S(=O)(=O)Cl)s1 | 2 to 36%
Cc1nnc(CN)o1 | 13 to 32%
COc1cccc(-c2nnc(-c3ccccc3N)[nH]2)c1 | 1 to 19%

SMILES | inhibition
Cc1nnc(SCC(=O)c2cccc3ccccc23)[nH]1 | 38 to 67%
Cc1nnc(SCC(=O)N2CCCc3ccccc32)[nH]1 | 43 to 44%
Cc1cc(C)cc(OCCSc2nnc(N)[nH]2)c1 | 38 to 39%
Cc1nc(-c2ccccn2)sc1C(=O)N1CCCCC1 | 15 to 20%
N#Cc1ccccc1CSc1nnc(N)[nH]1 | 27 to 28%
Cc1ccc(-c2cc(C(=O)O)nn2C)cc1 | 42 to 45%
c1ccc(-c2nc3ccccc3[nH]2)nc1 | 1 to 35%
O=C(O)c1ccc(CSc2ccc(Cl)cc2)o1 | 20 to 28%
N#Cc1cccc(NCc2ccc(O)c3ncccc23)c1 | 1 to 5%
c1ccc2[nH]c(C3CCCN3)nc2c1 (stereo not given) | 6 to 23%
Cc1cccc(OCc2ccc(C(=O)O)o2)c1 | 1 to 33%
Cc1c(C(=O)O)sc2nc(C)n(C)c(=O)c12 | 22 to 34%
O=C(O)c1cc(-c2cccnc2)on1 | 29 to 33%
Cc1ccc(C(=O)CSc2nnc(-c3ccco3)[nH]2)cc1 | 24 to 26%
Cc1ccccc1-c1nnc(C(C)N)o1 (stereo not given) | 2 to 39%
Nc1nnc(SCC(=O)OC2CCCCC2)[nH]1 | 60 to 68%
CCOC(=O)CSc1nnc(-c2ccncc2)[nH]1 | 1 to 59%
O=C(O)c1cnc2c(ccc3ccccc32)c1O | 22 to 43%
Nc1nnc(SCCN2CCCCC2)[nH]1 | 1 to 34%
O=C(O)c1cc([N+](=O)[O-])c(Cl)s1 | 7 to 63%
CCc1nnc(SCC(=O)c2ccc(C(C)C)cc2)[nH]1 | 9 to 44%
Cc1ccc(OCCCSc2n[nH]c(N)n2)cc1 | 42 to 51%
CCOC(=O)CSc1nnc(N)[nH]1 | 18 to 34%
CCCCCn1cnc2sc(C(=O)O)c(C)c2c1=O | 34 to 57%

SMILES | inhibition
O=C(CSc1nnc[nH]1)c1cccc2ccccc12 | 1 to 39%
O=C(O)c1csc(Cc2ccccc2)n1 | 1 to 67%
O=C(O)c1ccc(CSc2ccccc2)o1 | 5 to 34%
O=Cc1ccc(OCc2ccc(C(=O)O)o2)cc1 | 40 to 59%
Nc1cccc2c(-c3cccnc3)n[nH]c12 | 16 to 21%
Nc1cc(-c2ccccn2)n[nH]1 | 1 to 45%
CCc1n[nH]c(SCC(=O)c2cccc([N+](=O)[O-])c2)n1 | 16 to 44%
Nc1nnc(SCc2cccc(Cl)c2)[nH]1 | 1 to 23%
CCc1nnc(SCC(=O)c2ccccc2)[nH]1 | 1 to 40%
CC(C)(Oc1ccc(Cl)cc1)C(=O)NN | 42 to 46%
CN(C)Cc1cc(C(=O)O)no1 | 2 to 60%
O=C(O)c1n[nH]c2ccccc12 | 35 to 36%
Cc1ccc(-c2nnc(C(C)N)o2)cc1 (stereo not given) | 21 to 49%
COc1ccc(OCc2ccc(C(=O)O)o2)cc1 | 1 to 37%
Cc1nnc(SCC(=O)c2ccc(C)c(C)c2)[nH]1 | 10 to 24%
O=c1[nH]c2cc(Cl)ccc2n(Cc2ccccc2)c1=O | 1 to 62%
O=C(O)c1ccc(CSc2nnc[nH]2)o1 | 16 to 21%
CC(C)c1ccc2nc(-c3ccccn3)cc(C(=O)O)c2c1 | 18 to 56%
O=C(O)c1cccnc1-c1ncccc1C(=O)O | 13 to 49%
O=C(O)c1nc(C2CC2)n2ccccc12 | 40 to 68%
